Screening results from PubChem.
APP 5'UTR act: activates APP 5'UTR luciferase reporter. SH-SY5Y APP 5'UTR luciferase reporter, luminescence; zero percent = DMSO vehicle wells. AID 1276. activation, % at 2 µM. hit rate 1% among 190,000;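 active = activation above a set limit, based on mean plus 3 SD of controls, cut at about 140% in these data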
STAT1 act: STAT1 signaling activation | NIH 3T3 STAT1-luciferase reporter, IFN-gamma, luminescence; 100% = IFN-gamma alone, no compound | activation (% of control), % at 5.5 µM | hit rate 2.6% among 200,000;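 active = activation above the screen-wide mean activation plus 3 SD, cut at about 130% in these data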;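 also: raw ratio to IFN-gamma control signal so 100% means no change and 0% no light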
STAT3 inh-1: reduces IL-6 driven STAT3 reporter signal; U3A cells, IL-6 STAT3-luciferase reporter, luminescence; host cell line lacks STAT1; inhibition, % at 5.5 µM; hit rate 0.89% among 190,000; AID 862;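 active = inhibition above the mean inhibition across all screened compounds plus 3 SD, cut at about 44% in these data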;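 also: 0% = DMSO only wells and 100% = 100 µM nifuroxazide control wells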
STAT3 activator: increases IL-6 driven STAT3 reporter signal | U3A cells, IL-6 STAT3-luciferase reporter, luminescence; 100% = signal with IL-6 EC80 alone | activation (% of control), % at 5.6 µM | hit rate 0.91% among 190,000 | AID 871;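 active = activation above the screen-wide mean of compound activation plus 3 SD, cut at about 130% in these data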;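 also: 0% = background luminescence of wells with medium and substrate only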
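Detection: reporter luminescence signal / Assay system: STAT1-lacking human U3A cells, STAT3 luciferase reporter / Incubation: compound pre-incubation 1 h before IL-6, then 6 h stimulation at 37 °C / Control set: IL-6-only high control / Read-out: % activation relative to IL-6 control / Probe or stimulus: Interleukin-6, 33 ng/mL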
STAT1 inh: STAT1 signaling inhibition | inhibition, % at 5.5 µM | AID 920 | NIH 3T3 STAT1-luciferase reporter, IFN-gamma, luminescence | hit rate 0.35% among 200,000;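 active = inhibition above a set limit, the mean inhibition across all tested compounds plus 3 SD, cut at about 34% in these data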;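 also: 0% = IFN-gamma with DMSO and 100% = IFN-gamma with 300 µM nifuroxazide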
NF-kB neuron act: NF-kB expression increase, human neuronal cells. fold change at 12.5 µM. NF-kB reporter expression; stronger effect = higher value. AID 1239. hit rate 1.6% among 190,000; in the data active = fold change above about 3.3
STAT3 inh-2: STAT3 inhibition, confirmation assay; shares compounds with STAT3 inh-1; U3A cells, IL-6 STAT3 luciferase reporter, luminescence; cell line lacks STAT1; inhibition, % at 5.7 µM; hit rate 45% among 1,200; AID 1265;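 active = inhibition above the hit cutoff computed for the primary STAT3 screen, cut at about 44% in these data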;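 also: 0% = IL-6 plus DMSO and 100% = IL-6 plus nifuroxazide control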
NFkB inh 2: inhibits NF-kappaB, counter-screen to STAT3 inhibitors. HEK293T NF-kB luciferase reporter, TNF-alpha induced. hit rate 36% among 1,200. inhibition, % at 5.7 µM. shares compounds with STAT3 inh-1;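 active = inhibition above the mean of solvent-only control wells plus 3 SD, cutoff set per campaign, cut at about 13% in these data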;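 also: 0% = TNF-alpha with DMSO and 100% = TNF-alpha with MG high control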
STAT1 inh 2: counter-screen for STAT3 inhibitors: STAT1 inhibition; inhibition, % at 5.7 µM; AID 1317; shares compounds with STAT3 inh-1; hit rate 27% among 1,200; NIH 3T3 STAT1-luciferase reporter, IFN-gamma induced, luminescence;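 active = inhibition above the mean plus 3 SD of solvent-only control wells, limit set per screening run, cut at about 16% in these data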;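 also: 0% = DMSO with IFN-gamma and 100% = nifuroxazide control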
The depositor's hits bear a star. This is a sample that favours compounds with a hit; in the whole collection about 4.9% have one here.

CC1CCN(S(=O)(=O)c2ccc(Oc3ccc([N+](=O)[O-])cc3)cc2)CC1 was read as APP 5'UTR act -8, STAT1 act 89, STAT3 inh-1 47*, STAT3 activator 68, STAT1 inh 12, NF-kB neuron act 0.73, STAT3 inh-2 18, NFkB inh 2 -3 and STAT1 inh 2 1.
`Fc1ccc(/C=C2\CCCC3=C2Nc2ncnn2C3c2ccc(F)cc2)cc1` (centres undefined) gave APP 5'UTR act -56, STAT1 act 96, STAT3 inh-1 45*, STAT3 activator 63, STAT1 inh 5, NF-kB neuron act 0.28, STAT3 inh-2 32, NFkB inh 2 3 and STAT1 inh 2 19*.
`COc1ccc(C2C3=C(Nc4ncnn42)c2ccccc2CCC3)cc1` (centres undefined) gave APP 5'UTR act -10, STAT1 act 94, STAT3 inh-1 8, STAT3 activator 98, STAT1 inh 6 and NF-kB neuron act 1.2.
CC(=O)Nc1cccc(OCC(O)Cn2c(C)nc3ccccc32)c1 (centres undefined) was read as APP 5'UTR act 21, STAT1 act 96, STAT3 inh-1 15, STAT3 activator 89, STAT1 inh 5 and NF-kB neuron act 0.93.
For OC(COCC1CC=CCC1)Cn1cnc2ccccc21 (centres undefined) the results were APP 5'UTR act 13, STAT1 act 100, STAT3 inh-1 0, STAT3 activator 99, STAT1 inh 0 and NF-kB neuron act 1.
`CCCOC(=O)c1ccc(OCC(O)Cn2c(C)nc3ccccc32)cc1` (centres undefined) gave APP 5'UTR act 0, STAT1 act 77, STAT3 inh-1 61*, STAT3 activator 50, STAT1 inh 23, NF-kB neuron act 1.4, STAT3 inh-2 63*, NFkB inh 2 20* and STAT1 inh 2 23*.
For Cc1nc2ccccc2n1CC(O)COCC1CC=CCC1 (centres undefined) the results were APP 5'UTR act -13, STAT1 act 84, STAT3 inh-1 44*, STAT3 activator 63, STAT1 inh 14, NF-kB neuron act 0.73, STAT3 inh-2 40, NFkB inh 2 -1 and STAT1 inh 2 11.
Screening O=C(Nc1ccc2nn(-c3ccccc3)nc2c1)c1cccnc1 returned APP 5'UTR act 51, STAT1 act 124, STAT3 inh-1 15, STAT3 activator 90, STAT1 inh -27 and NF-kB neuron act 1.3.
Screening CC(C)C(=O)Nc1ccc2nn(-c3ccccc3)nc2c1 returned APP 5'UTR act 234*, STAT1 act 116, STAT3 inh-1 48*, STAT3 activator 63, STAT1 inh -19, NF-kB neuron act 1.1, STAT3 inh-2 15, NFkB inh 2 -34 and STAT1 inh 2 -155.
Screening Cc1nnc(N2CCOCC2)c2nn(-c3ccccc3)c(C)c12 returned APP 5'UTR act -17, STAT1 act 98, STAT3 inh-1 13, STAT3 activator 90, STAT1 inh 2 and NF-kB neuron act 1.1.
For c1ccc(-n2nnc3c(N4CCOCC4)ncnc32)cc1 the results were APP 5'UTR act 148*, STAT1 act 90, STAT3 inh-1 81*, STAT3 activator 32, STAT1 inh 11, NF-kB neuron act 2.5, STAT3 inh-2 40, NFkB inh 2 2 and STAT1 inh 2 -53.
For O=C(NC1CCN(Cc2ccccc2)CC1)c1ccc2c(c1)[nH]c(=O)n2Cc1ccc(F)cc1 the results were APP 5'UTR act -20, STAT1 act 90, STAT3 inh-1 47*, STAT3 activator 63, STAT1 inh 9, NF-kB neuron act 0.82, STAT3 inh-2 51*, NFkB inh 2 17* and STAT1 inh 2 8.
